In ChEMBL document CHEMBL1138513, “Glucose promoiety enables glucose transporter mediated brain uptake of ketoprofen and indomethacin prodrugs in rats” (J Med Chem, 2009):

Experiments:
[1] = Chemical stability in aqueous phosphate buffer at pH 7.4 assessed as half life by HPLC; format: physicochemical
In short: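 Prodrug dissolved in preheated 0.16 M phosphate buffer, pH 7.4, ionic strength 0.5, held at 37 °C in a water bath. Samples taken at intervals and remaining prodrug measured by HPLC. Pseudo-first-order t1/2 taken from the slope of log remaining prodrug versus time; mean ± sd, n = 2.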

Brain [2] = test: (§1) Metabolic stability in rat brain homogenate assessed as half life by HPLC; format: ADME, tissue-based
In short: (§2)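 Prodrug incubated at 37 °C in rat brain homogenate diluted to 20% (v/v), or in liver homogenate diluted to 50% (v/v), in isotonic 0.16 M phosphate buffer, pH 7.4. Aliquots quenched with acetonitrile and centrifuged; remaining prodrug and released parent drug measured by HPLC. Pseudo-first-order t1/2 reported; mean ± sd, n = 3.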

[3] = target: T1, Solute carrier family 2, facilitated glucose transporter member 1 (Rattus norvegicus) (UniProt P11167); test: Inhibition of GluT1-mediated [14C]D-glucose uptake in Wistar rat brain at 20 mM by perfusion technique
T1 sequence (whole entry): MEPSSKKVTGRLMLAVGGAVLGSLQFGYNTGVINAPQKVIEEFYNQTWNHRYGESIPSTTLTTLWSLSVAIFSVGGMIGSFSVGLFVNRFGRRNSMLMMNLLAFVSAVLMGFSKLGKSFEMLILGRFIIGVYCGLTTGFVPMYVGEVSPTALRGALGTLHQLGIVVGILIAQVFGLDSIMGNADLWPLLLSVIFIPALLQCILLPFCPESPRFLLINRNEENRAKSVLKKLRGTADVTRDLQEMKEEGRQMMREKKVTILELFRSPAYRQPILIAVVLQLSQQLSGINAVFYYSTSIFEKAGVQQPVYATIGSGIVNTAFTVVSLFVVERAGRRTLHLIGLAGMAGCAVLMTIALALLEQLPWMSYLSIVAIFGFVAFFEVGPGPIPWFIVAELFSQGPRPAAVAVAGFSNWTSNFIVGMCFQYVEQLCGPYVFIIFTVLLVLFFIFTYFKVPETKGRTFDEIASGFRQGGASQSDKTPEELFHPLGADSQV

Brain [4] = test: Drug uptake in Wistar rat brain at 150 uM by perfusion technique in presence of D-glucose; format: ADME, tissue-based; conditions: in vivo
In short: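 Male Wistar rats, in situ carotid brain perfusion. Prodrug at 150 µM given for 60 s at 37 °C in perfusion medium (1% DMSO, pH 7.4) with 50 mM D-glucose added, followed by a 30 s cold prodrug-free wash. Brain prodrug measured by HPLC; uptake in pmol/mg/min, mean ± sd, n = 3.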

Brain [5] = test: Drug uptake in Wistar rat brain at 150 uM by perfusion technique; format: ADME, tissue-based; conditions: in vivo
In short: (§3)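 In situ brain perfusion via the right common carotid artery in adult male Wistar rats (200-230 g) under ketamine/xylazine ip. Prodrug in perfusion medium with 1% DMSO, pH 7.4, perfused 60 s at 37 °C, then washed with cold (5 °C) prodrug-free medium for 30 s. Brain hemisphere analysed by HPLC; uptake in pmol/mg/min, mean ± sd, n = 3.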

[6] = target: T2, Solute carrier family 2, facilitated glucose transporter member 1 (Rattus norvegicus, UniProt P11167); test: (§4) Inhibition of GluT1-mediated [14C]D-glucose uptake in Wistar rat brain by perfusion technique
T2 sequence (P11167 whole entry): T1 sequence (whole entry)
In short: (§5)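 Rat brain PA product of 0.2 µCi/mL [14C]D-glucose measured by in situ perfusion with prodrug co-perfused at concentrations from 0.1 to 1000 µM or 0.01 to 80 µM. IC50 obtained by nonlinear regression; mean ± sd, n = 2.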

[7] = target: T1, Solute carrier family 2, facilitated glucose transporter member 1 (Rattus norvegicus); test: as §4; in short: as §5
Brain [8] = test: Drug uptake in Wistar rat brain at 150 uM by perfusion technique […]; format: ADME, tissue-based; conditions: in vivo
In short: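 Carrier-mediated uptake blocked nonspecifically by cold in male Wistar rats. Capillaries first washed 30 s with 5 °C prodrug-free medium, then perfused 60 s with 5 °C prodrug solution at 150 µM, then washed again with cold medium. Brain prodrug measured by HPLC; mean ± sd, n = 3.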

[9] = target: T1, Solute carrier family 2, facilitated glucose transporter member 1 (Rattus norvegicus); test: Inhibition of GluT1-mediated [14C]D-glucose uptake in Wistar rat brain at 80 uM after 30 seconds perfusion measured after drug washout from brain capillary 30 seconds before [14C]D-glucose challenge
In short: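 Reversibility test in male Wistar rats. Brain perfused first with prodrug at 80 µM for 30 s, then with prodrug-free medium for 30 s to wash the capillaries, then with 0.2 µCi/mL [14C]D-glucose for 30 s. PA product of [14C]D-glucose then determined.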

[10] = target: T1, Solute carrier family 2, facilitated glucose transporter member 1 (Rattus norvegicus); test: Inhibition of GluT1-mediated [14C]D-glucose uptake in Wistar rat brain at 80 uM by perfusion technique
Brain [11] = test: Drug uptake in Wistar rat brain at 450 uM by perfusion technique; format: ADME, tissue-based; conditions: in vivo; in short: as §3
Brain [12] = test: Drug uptake in Wistar rat brain at 15000 uM by perfusion technique; format: ADME, tissue-based; conditions: in vivo; in short: as §3
Brain [13] = test: Drug uptake in Wistar rat brain at 1000 uM by perfusion technique; format: ADME, tissue-based; conditions: in vivo; in short: as §3
[14] = as §1; format: ADME, tissue-based; in short: as §2
[15] = Metabolic stability in rat liver homogenate assessed as half life by HPLC; format: ADME, tissue-based; in short: as §2
Brain [16] = test: Drug uptake in Wistar rat brain at 3500 uM by perfusion technique; format: ADME, tissue-based; conditions: in vivo; in short: as §3

Row | half-life [1] [h] | Activity (Brain [2]) | Drug uptake (Brain [4]) [pmol/mg/min] | Drug uptake (Brain [5]) [pmol/mg/min] | IC50 [6] [µM] | Activity [7] | Drug uptake (Brain [8]) [pmol/mg/min] | PA [9] [mL/s/g] | inhibition [10] [%] | SMILES | further results
1 | 3 | Unstable |  |  |  |  |  |  |  | COc1ccc2c(c1)c(CC(=O)OCC(=O)OC[C@H]1O[C@@H](O)[C@H](O)[C@@H](O)[C@@H]1O)c(C)n2C(=O)c1ccc(Cl)cc1 | 
2 | 40.5 |  | 1.806 | 1.993 | 0.71 | Dose-dependent effect | 0.599 | 0.0032 | 96.7 | COc1ccc2c(c1)c(CC(=O)OC[C@H]1O[C@@H](O)[C@H](O)[C@@H](O)[C@@H]1O)c(C)n2C(=O)c1ccc(Cl)cc1 | 

The remaining lines, values behind:

Row | SMILES | half-life [1] [h] | Activity (Brain [2]) | Drug uptake (Brain [4]) [pmol/mg/min] | Drug uptake (Brain [5]) [pmol/mg/min] | IC50 [6] [µM] | Activity [7] | Drug uptake (Brain [8]) [pmol/mg/min] | PA [9] [mL/s/g] | inhibition [10] [%] | further results
3 | OC[C@H]1OC(O)[C@H](O)[C@@H](O)[C@@H]1O (some centres not stated) |  |  |  |  |  |  |  |  |  | inhibition [3]: 73.8%
4 | CC(C(=O)OC[C@H]1O[C@@H](O)[C@H](O)[C@@H](O)[C@@H]1O)c1cccc(C(=O)c2ccccc2)c1 (some centres not stated) | 88.5 |  | 0.513 | 1.33 | 32.9 | Dose-dependent effect | 0.515 | 0.0033 | 75.5 | Drug uptake (Brain [11]): 3.55 pmol/mg/min; Drug uptake (Brain [12]): 93.21 pmol/mg/min; Drug uptake (Brain [13]): 7.78 pmol/mg/min; half-life [14]: 0.725 h; half-life [15]: 8.6 min; Drug uptake (Brain [16]): 20.77 pmol/mg/min
5 | COc1ccc2c(c1)c(CC(=O)OC(C)C(=O)OC[C@H]1O[C@@H](O)[C@H](O)[C@@H](O)[C@@H]1O)c(C)n2C(=O)c1ccc(Cl)cc1 (some centres not stated) | 9.5 | Unstable |  |  |  |  |  |  |  | 
